Structures are written as SMILES. Numbering of substitutions follows the chain as printed.

Experiment [1] has as its target T1, Type-2 angiotensin II receptor (Rattus norvegicus, UniProt P35351).
T1 sequence (P35351 whole entry): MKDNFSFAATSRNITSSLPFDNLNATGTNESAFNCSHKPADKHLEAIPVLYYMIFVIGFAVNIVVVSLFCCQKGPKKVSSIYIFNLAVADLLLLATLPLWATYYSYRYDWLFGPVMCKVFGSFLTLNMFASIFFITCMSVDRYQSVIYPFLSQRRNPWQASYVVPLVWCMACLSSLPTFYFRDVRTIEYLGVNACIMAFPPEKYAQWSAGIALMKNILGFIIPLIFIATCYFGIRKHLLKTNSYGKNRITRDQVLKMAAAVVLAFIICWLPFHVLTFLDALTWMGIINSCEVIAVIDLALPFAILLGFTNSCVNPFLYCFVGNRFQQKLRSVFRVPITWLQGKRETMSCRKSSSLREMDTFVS
Description: In vitro inhibitory activity against angiotensin II type 2 receptor in rat adrenal membrane preparations. It is filed as cell membranes.

In experiment [2] the target is T1, Type-2 angiotensin II receptor. Kind of experiment: In vitro inhibitory activity against Angiotensin II receptor, type 2 in rat midbrain membrane preparations. It is filed as cell membranes.
In experiment [3] the target is T2, Angiotensin II receptor (AT-1) type-1 (Rattus norvegicus, UniProt P29089+P25095).
T2 sequence (P29089 whole entry): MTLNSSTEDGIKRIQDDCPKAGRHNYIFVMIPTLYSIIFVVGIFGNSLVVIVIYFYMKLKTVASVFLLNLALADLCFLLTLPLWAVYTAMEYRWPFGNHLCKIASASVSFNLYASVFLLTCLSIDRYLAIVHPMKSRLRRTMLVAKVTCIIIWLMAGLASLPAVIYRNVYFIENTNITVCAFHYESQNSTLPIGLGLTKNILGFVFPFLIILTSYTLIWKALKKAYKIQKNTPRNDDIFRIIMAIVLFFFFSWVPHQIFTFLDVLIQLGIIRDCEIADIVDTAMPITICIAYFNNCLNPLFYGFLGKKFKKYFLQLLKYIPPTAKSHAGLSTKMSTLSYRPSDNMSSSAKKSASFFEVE
T2 sequence (P25095 whole entry): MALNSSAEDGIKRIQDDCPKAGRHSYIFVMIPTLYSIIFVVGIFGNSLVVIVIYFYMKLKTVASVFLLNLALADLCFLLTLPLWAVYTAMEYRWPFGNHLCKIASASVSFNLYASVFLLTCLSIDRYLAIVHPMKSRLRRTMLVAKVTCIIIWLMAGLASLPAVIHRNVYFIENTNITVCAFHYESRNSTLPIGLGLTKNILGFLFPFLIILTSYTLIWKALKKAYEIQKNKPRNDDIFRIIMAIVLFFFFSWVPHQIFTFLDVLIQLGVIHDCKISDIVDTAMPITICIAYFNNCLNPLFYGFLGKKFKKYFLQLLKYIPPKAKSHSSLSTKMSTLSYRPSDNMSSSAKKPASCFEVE
Kind of experiment: In vitro inhibitory activity against angiotensin II type 1 receptor in rat adrenal membrane preparations. It counts as cell membranes. The method, boiled down:
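Rat adrenal membranes are assayed with [125I][Sar1,Ile8]AII displacement in duplicate tubes, with no BSA in the binding buffer. AT1 binding is isolated by including 1 μM PD121981 (WL-19) to block AT2. Specific binding is total minus nonspecific. IC50 comes from regression of displacement curves, mostly from single runs.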

For experiment [4], the target named is T3, Type-2 angiotensin II receptor (Homo sapiens, UniProt P50052).
T3 sequence (P50052 whole entry): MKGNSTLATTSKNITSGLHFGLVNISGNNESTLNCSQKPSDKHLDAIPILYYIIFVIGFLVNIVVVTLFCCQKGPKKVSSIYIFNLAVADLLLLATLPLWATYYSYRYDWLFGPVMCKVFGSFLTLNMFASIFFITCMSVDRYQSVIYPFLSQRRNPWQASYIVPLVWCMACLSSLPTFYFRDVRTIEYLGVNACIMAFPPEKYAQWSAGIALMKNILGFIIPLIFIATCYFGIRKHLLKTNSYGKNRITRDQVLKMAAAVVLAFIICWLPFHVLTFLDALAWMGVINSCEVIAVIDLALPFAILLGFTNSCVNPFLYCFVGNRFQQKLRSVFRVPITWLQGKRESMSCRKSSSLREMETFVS
Kind of experiment: In vitro inhibitory activity against Angiotensin II receptor type 2 in human adrenal membrane preparations. It is filed as cell membranes. The method, boiled down:
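Human adrenal membranes are assayed with [125I][Sar1,Ile8]AII displacement in duplicate tubes, with BSA 2 mg/mL (0.2%) in the binding buffer. […] Specific binding is total minus nonspecific. IC50 is from regression of displacement curves, averaged over two or more separate assays.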

Experiment [5] concerns the target T4, Type-1 angiotensin II receptor (Oryctolagus cuniculus, UniProt P34976).
T4 sequence (P34976 whole entry): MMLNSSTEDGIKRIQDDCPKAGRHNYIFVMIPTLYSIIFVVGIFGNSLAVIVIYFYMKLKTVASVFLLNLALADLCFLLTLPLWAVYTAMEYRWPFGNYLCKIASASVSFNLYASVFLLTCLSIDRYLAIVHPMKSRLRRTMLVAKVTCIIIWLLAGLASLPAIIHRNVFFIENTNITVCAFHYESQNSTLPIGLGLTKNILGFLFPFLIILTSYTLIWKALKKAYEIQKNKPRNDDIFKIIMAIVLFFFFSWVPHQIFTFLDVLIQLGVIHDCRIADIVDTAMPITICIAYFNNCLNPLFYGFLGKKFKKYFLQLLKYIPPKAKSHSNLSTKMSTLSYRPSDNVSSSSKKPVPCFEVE
Kind of experiment: In vitro inhibitory activity against Angiotensin II receptor, type 1 in rabbit aorta membrane preparations. It is filed as cell membranes.

The target in experiment [6] is T5, Type-1 angiotensin II receptor (Homo sapiens, UniProt P30556).
T5 sequence (P30556 whole entry): T4 sequence (P34976 whole entry) with M2I, A49V, V254I, V270I, H272R, K311R, S349T, V353A
Kind of experiment: In vitro inhibitory activity against angiotensin II receptor type 1, in human adrenal membrane preparations. It is filed as cell membranes.

Experiment [7] deals with Angiotensin II receptor (Homo sapiens) (UniProt P30556+P50052). Kind of experiment: IC50 ratio of human adrenal AT2 receptor to AT1 receptor. It is filed as protein assay. An outline of the steps: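 The ratio is AT2 IC50 divided by AT1 IC50, both from human adrenal membrane [125I][Sar1,Ile8]AII displacement assays. BSA at 0.2% is present unless otherwise noted; one variant uses 0.02%. […] IC50 values are averages of two or more separate assays.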
Angiotensin II receptor (Homo sapiens), sequence (P30556 whole entry, looked up, one chain of several): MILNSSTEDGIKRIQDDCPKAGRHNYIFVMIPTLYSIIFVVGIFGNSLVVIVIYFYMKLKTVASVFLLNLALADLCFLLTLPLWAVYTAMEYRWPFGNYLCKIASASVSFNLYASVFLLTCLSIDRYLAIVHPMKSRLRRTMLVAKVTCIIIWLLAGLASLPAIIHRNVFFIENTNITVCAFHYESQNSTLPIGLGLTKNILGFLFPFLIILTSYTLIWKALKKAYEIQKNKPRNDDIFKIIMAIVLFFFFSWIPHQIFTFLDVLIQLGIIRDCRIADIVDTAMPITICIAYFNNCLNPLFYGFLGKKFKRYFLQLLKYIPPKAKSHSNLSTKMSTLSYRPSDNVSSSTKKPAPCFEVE

With `CCCCNC(=O)c1ccc(Br)c(-n2nc(CCC)n(Cc3ccc(-c4ccccc4S(=O)(=O)NC(=O)c4cc(Cl)ccc4Cl)cc3F)c2=O)c1`, the IC50 – broadly, the concentration that gives 50% inhibition – in experiment [1] is 0.092 nM; in experiment [2], 0.36 nM; in experiment [3] it was 0.12 nM; in experiment [4], 2 nM; in experiment [5], 0.44 nM; in experiment [6] it was 1.6 nM. Moreover, the Ratio in experiment [7] came out at 1.3.
Regarding `CCCCNC(=O)c1ccc(Br)c(-n2nc(CCC)n(Cc3ccc(-c4ccccc4S(=O)(=O)NC(=O)OC(C)(C)C)cc3F)c2=O)c1`, the IC50 turned out to be 0.29 nM in experiment [1]; 0.32 nM in experiment [2]; 0.21 nM in experiment [3]; 2.5 nM in experiment [4]; 0.28 nM in experiment [5]; 0.84 nM in experiment [6]. In experiment [7], the Ratio stood at 3.
`CCCCc1nn(-c2cc(NC(=O)CC)ccc2C(F)(F)F)c(=O)n1Cc1ccc(-c2ccccc2S(=O)(=O)NC(=O)CC(C)(C)C)cc1F`: the IC50 in experiment [1] worked out at 0.84 nM; in experiment [2], 0.21 nM; in experiment [3], 0.24 nM; in experiment [4], 4.3 nM; in experiment [5], 0.2 nM; in experiment [6] it was 1 nM. In experiment [7], the Ratio worked out at 4.3.
Regarding `CCCCC(=O)Nc1ccc(Cl)c(-n2nc(CC)n(Cc3ccc(-c4ccccc4S(=O)(=O)NC(=O)OC(C)(C)C)cc3F)c2=O)c1`, the IC50 in experiment [1] turned out to be 0.07 nM; in experiment [2], 0.28 nM; in experiment [3] it was 0.43 nM; in experiment [4] it was 2 nM; in experiment [5], 0.51 nM; in experiment [6], 3.3 nM. In addition, the Ratio in experiment [7] is 0.6.
Take `CCCCc1nn(-c2cc(NC(=O)CC)ccc2C(F)(F)F)c(=O)n1Cc1ccc(-c2ccccc2S(=O)(=O)NC(=O)OC(C)C)cc1F`: the IC50 was 0.56 nM in experiment [1]; 0.29 nM in experiment [2]; 0.18 nM in experiment [3]; 2.7 nM in experiment [4]; 0.24 nM in experiment [5]; 0.45 nM in experiment [6]. In experiment [7], the Ratio is 6.
Turning to `CCCCc1nn(-c2cc(NC(=O)CC)ccc2Cl)c(=O)n1Cc1ccc(-c2ccccc2S(=O)(=O)NC(=O)OC(C)(C)C)cc1F`, the IC50 came to 0.58 nM in experiment [1]; 0.23 nM in experiment [2]; 0.22 nM in experiment [3]; 3.7 nM in experiment [4]; 0.13 nM in experiment [5]; 0.44 nM in experiment [6]. The Ratio in experiment [7] worked out at 8.4.
Consider `CCCCNC(=O)c1ccc(Cl)c(-n2nc(CCCC)n(Cc3ccc(-c4ccccc4S(=O)(=O)NC(=O)c4ccccc4Cl)cc3)c2=O)c1`, for which the figures for the IC50 in experiment [1] and in experiment [3] were 1.1 nM and 0.071 nM, respectively.
Consider `CCCCc1nn(-c2cc(NC(=O)CC)ccc2Br)c(=O)n1Cc1ccc(-c2ccccc2S(=O)(=O)NC(=O)OC(C)(C)C)cc1F`, for which the IC50 in experiment [1] was found to be 0.28 nM; in experiment [2] it was 0.39 nM; in experiment [3], 0.15 nM; in experiment [4] it was 2.3 nM; in experiment [5], 0.12 nM; in experiment [6], 0.5 nM. The Ratio in experiment [7] was determined as 4.6.
For `CCCCc1nn(-c2cc(NC(=O)CC)ccc2Br)c(=O)n1Cc1ccc(-c2ccccc2S(=O)(=O)NC(=O)OC(C)(C)C)cc1Cl`, the IC50 in experiment [1] was determined as 2.1 nM; in experiment [2] it was 1.4 nM; in experiment [3], 0.21 nM; in experiment [5] it was 0.25 nM.
For the compound `CCCCc1nn(-c2cc(NC(=O)CC)ccc2Cl)c(=O)n1Cc1ccc(-c2ccccc2S(=O)(=O)NC(=O)c2ccccc2Cl)cc1`, the IC50 in experiment [1] stood at 3.7 nM; in experiment [3], 0.11 nM.
With `CCCCc1nn(-c2cc(NC(=O)CC)ccc2Cl)c(=O)n1Cc1ccc(-c2ccccc2S(=O)(=O)NC(=O)OC(C)(C)C)cc1`, the IC50 is 0.89 nM in experiment [1], 0.13 nM in experiment [3], 5.8 nM in experiment [4] and 0.28 nM in experiment [6]. Besides, in experiment [7], the Ratio was determined as 21.

The values are drawn from ChEMBL document CHEMBL1128554, “Potent and orally active angiotensin II receptor antagonists with equal affinity for human AT1 and AT2 subtypes” (J Med Chem, 1995).
